From PMC5760799 (Journal of Pharmaceutical Analysis, 2011)
Ends that are not written are not given here.

Tests used:
[1] = Pharmacokinetic study of PSN-1 in rats after intravenous administration; assay type: in vivo; settings: male, Wister, rat, plasma, 3 mg/kg
Method in brief: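 Six male Wister rats (220–250 g), fasted overnight, received a single iv dose of 3.0 mg/kg. About 0.5 mL of blood was drawn from the ocular vein from 0 to 8 h, with time points split between two groups of three rats. Blood was heparinised, spun at 890g for 10 min and plasma held at –20 °C. Plasma was then precipitated with acetonitrile/0.2% formic acid with thymopentin IS and run by UPLC-MS/MS (SRM). Non-compartmental analysis; mean±SD.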

[2] = Stability of PSN-1 in rat plasma; assay type: in vitro ADME; settings: UPLC-MS/MS, n=6

FLSLIPHIVSGVASIAKHF-NH2 [PSN-1]
AUC(0-inf) [1]: 1760 ± 404 ng·h/mL | AUC(0-t) [1]: 1660 ± 356 ng·h/mL | Cmax [1]: 1290 ± 340 ng/mL | Tmax [1]: 1.02 min | Vd [1]: 5.23 ± 0.84 L/kg | clearance [1]: 29.7 mL/min/kg | half-life [1]: 2.08 ± 0.31 h | Accuracy (RE) ([2]; long term, −20 °C for 10 days, added 0.05 μg/mL): −4.9% | Accuracy (RE) ([2]; long term, −20 °C for 10 days, added 0.2 μg/mL): −10.1% | Accuracy (RE) ([2]; long term, −20 °C for 10 days, added 1.6 μg/mL): −1.8% | Accuracy (RE) ([2]; short term, room temperature for 4 h before processing, added 0.05 μg/mL): 5.2% | Accuracy (RE) ([2]; short term, room temperature for 4 h before processing, added 0.2 μg/mL): −5.5% | Accuracy (RE) ([2]; short term, room temperature for 4 h before processing, added 1.6 μg/mL): −5.3% | Accuracy (RE) ([2]; three freeze–thaw cycles (−20 to 25 °C), added 0.05 μg/mL): −0.8% | Accuracy (RE) ([2]; three freeze–thaw cycles (−20 to 25 °C), added 0.2 μg/mL): 3.4% | Accuracy (RE) ([2]; three freeze–thaw cycles (−20 to 25 °C), added 1.6 μg/mL): −1.3%
